Data as given in ChEMBL document CHEMBL3085766, “Synthesis, ex vivo and in silico studies of 3-cyano-2-pyridone derivatives with vasorelaxant activity” (Eur J Med Chem, 2013).

Tests used:
Aorta [1] = test: Vasorelaxant activity in rat endothelium-denuded thoracic aortic ring assessed as inhibition of noradrenaline-induced contraction relative to control; type: functional
Method in brief: (§1)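 Isometric tension of isolated rat thoracic aorta rings, endothelium intact or removed, recorded with a force transducer. After stabilization, rings were challenged with […] for 10 min and washed in fresh Krebs solution. This was done three times at 30-min intervals. Endothelial status was confirmed by […] relaxation in the last contraction. Rings were then contracted with NA and given quarter-log cumulative concentrations; EC50 derived.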

Aorta [2] = test: Vasorelaxant activity in rat endothelium-denuded thoracic aortic ring assessed as inhibition of noradrenaline-induced contraction; type: functional, tissue-based; method in brief: as §1
Aorta [3] = test: Vasorelaxant activity in rat endothelium-intact thoracic aortic ring assessed as inhibition of noradrenaline-induced contraction; type: functional, tissue-based; method in brief: as §1
Aorta [4] = test: Vasorelaxant activity in rat endothelium-intact thoracic aortic ring assessed as inhibition of noradrenaline-induced contraction relative to control; type: functional; method in brief: as §1

Row | SMILES | Efficacy (Aorta [1]) [%] | EC50 (Aorta [2]) [µM] | inhibition (Aorta [2]) | EC50 (Aorta [3]) [µM] | Efficacy (Aorta [4]) [%]
1 | CCOC(=O)c1c(C)[nH]c(=O)c(C#N)c1-c1cccs1 | 99 | 12 | Dose-dependent effect | 5 | 100
2 | CCOC(=O)c1c(C)[nH]c(=O)c(C#N)c1-c1ccc([N+](=O)[O-])cc1[N+](=O)[O-] | 99 | 3.6 | Dose-dependent effect | 4.4 | 97
3 | CCOC(=O)c1c(C)[nH]c(=O)c(C#N)c1-c1cccc(Cl)c1 | 99 | 62 | Dose-dependent effect | 85 | 97
4 | CCOC(=O)c1c(C)[nH]c(=O)c(C#N)c1-c1ccncc1 | 86.4 | 178 | Dose-dependent effect | 270 | 85.47
5 | COC(=O)C1=C(C)NC(C)=C(C(=O)OC)C1c1ccccc1[N+](=O)[O-] [NIFEDIPINE] | 97 | 0.03 | – | – | –
6 | CCOC(=O)c1c(C)[nH]c(=O)c(C#N)c1-c1ccco1 | 93 | 31 | Dose-dependent effect | 22 | 100
7 | CCOC(=O)c1c(C)[nH]c(=O)c(C#N)c1-c1ccc([N+](=O)[O-])cc1 | 95 | 8.2 | Dose-dependent effect | 7 | 98
8 | C[N+](C)(C)CCOC(N)=O.[Cl-] [CARBACHOL] | – | – | – | 0.3 | 74.06
